Assay outcomes from PubChem.
CHO parental Ca – counter-screen for OX1R antagonists: effect in parental CHO cells | parental CHO-K1, ATP-induced calcium, Fluo-8 fluorescence | inhibition, % at 5.6 µM | actives 0.63% (n = 330,000) | AID 463079;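 active means inhibition above that plate's mean sample inhibition plus 3 SD, cut at about 26% in these data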
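material = parental CHO cells | also added = ATP as calcium-mobilizing challenge | dosing = single point at 5.6 µM | detection = intracellular calcium via Fluo-8 no-wash fluorescent dye | read-out = % inhibition | benchmarks = low control ATP plus DMSO, high control DMSO only | repeats = one well per compound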
OX1R antag-1 – blocks the human orexin 1 receptor; actives 0.43% (n = 330,000); CHO/OX1R cells, Fluo-8 calcium fluorescence, orexin A; inhibition, % at 5 µM;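 active means inhibition above its plate's threshold, mean inhibition of all tested compounds on the plate plus 3 SD, cut at about 37% in these data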
Target sequence (O43613 whole entry, looked up): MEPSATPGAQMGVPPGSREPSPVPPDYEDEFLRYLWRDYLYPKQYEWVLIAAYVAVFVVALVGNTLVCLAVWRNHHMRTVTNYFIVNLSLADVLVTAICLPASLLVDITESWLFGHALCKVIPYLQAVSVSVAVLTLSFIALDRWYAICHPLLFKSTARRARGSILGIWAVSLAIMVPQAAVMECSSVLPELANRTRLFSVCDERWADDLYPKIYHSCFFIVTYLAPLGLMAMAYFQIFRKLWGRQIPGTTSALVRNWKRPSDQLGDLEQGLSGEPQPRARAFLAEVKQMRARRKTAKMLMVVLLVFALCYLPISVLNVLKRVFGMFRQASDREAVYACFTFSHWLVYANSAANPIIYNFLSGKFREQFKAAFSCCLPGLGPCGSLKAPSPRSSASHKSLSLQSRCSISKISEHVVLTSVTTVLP
TAAR1 agonist – agonists of human TAAR1. actives 0.99% (n = 360,000). Q96RJ0. CHO RD-HGA16 TAAR1, Fluo-8 calcium fluorescence; vehicle wells 0%, saturating PEA agonist 100%. activation, % at 3 µM;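 active means activation above the mean activation of all test compounds in the run plus 3 SD, cut at about 38% in these data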
Target sequence (Q96RJ0 whole entry, looked up): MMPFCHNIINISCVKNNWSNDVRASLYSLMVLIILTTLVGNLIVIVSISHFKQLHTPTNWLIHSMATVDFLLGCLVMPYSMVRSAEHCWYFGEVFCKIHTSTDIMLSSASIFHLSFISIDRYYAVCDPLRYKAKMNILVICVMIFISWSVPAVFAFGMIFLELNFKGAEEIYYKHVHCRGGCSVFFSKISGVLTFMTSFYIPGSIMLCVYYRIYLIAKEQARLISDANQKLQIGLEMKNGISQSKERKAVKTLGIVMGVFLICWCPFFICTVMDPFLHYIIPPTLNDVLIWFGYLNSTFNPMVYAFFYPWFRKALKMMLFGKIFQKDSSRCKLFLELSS
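Test system: RD-HGA16 (CHO) cells co-expressing Gα16 and hTAAR1; dosing: one-point dosing at 3 µM (nominal); timing: 17-24 h seeding, 75 min 37 °C dye, 30 min RT; signal: kinetic Fluo-8 calcium fluorescence; read-out basis: % activation relative to PEA EC100 response; controls: DMSO and PEA EC100; replicates: n 1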
OX1R antag-2 – antagonists of human orexin 1 receptor (OX1R) | AID 485270 | actives 1.8% (n = 330,000) | OX1R-expressing cells, FRET antagonist read-out | inhibition, % at 6.6 µM | O43613; in the data active means inhibition mostly above about 38%, no sharp cut-off; inactive means mostly below about 40%
TAAR1 antag – human TAAR1 antagonism | inhibition, % at 3 µM | CHO RD-HGA16 TAAR1, Fluo-8 calcium fluorescence, antagonist | Q96RJ0 | actives 1.5% (n = 360,000);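 active means inhibition above a per-plate cutoff, the mean inhibition of test compounds on that plate plus 3 SD, cut at about 49% in these data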
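Test system – hTAAR1-expressing CHO RD-HGA16 cells, Gα16-coupled · Reagent – β-PEA at EC80 concentration, post-compound challenge · Compound dosing – 3 µM, single point · Timing – 140 s kinetic read after compound, 140 s after agonist · Detection – Fluo-8 intracellular calcium dye fluorescence, real-time kinetic reads · Control set – DMSO and EC80 PEA controls · Repeats – n of 1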
GPR7 antagonist – human neuropeptides B/W receptor 1 antagonism; P48145; GPR7-expressing cells, fluorescence antagonist assay; inhibition, % at 4.4 µM; actives 1.1% (n = 290,000); in the data active means inhibition above about 16%, passing the limit was not always enough;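 further: cells stimulated with the agonist NPW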
Of the large screens only hits and unclear results are named; the others gave an inactive call. Shown are actives, neighbours in structure and some others; about 4.6% of the full set was active somewhere.

CCCNC(=O)c1ccc(-c2nc3ccccc3s2)s1	OX1R antag-2 61.3
CN(CCO)c1cc(Sc2nc3ccccc3s2)c2nonc2c1[N+](=O)[O-]	CHO parental Ca 88, OX1R antag-1 70, OX1R antag-2 67
O=C(O)c1ccccc1C(=O)Nc1ccc(Oc2cccc(C(F)(F)F)c2)nc1	none
COCc1nnc(NC(=O)CSc2ccc(C)cc2)s1	none
O=C(NNC(=O)c1cc(-c2ccco2)nc2ccccc12)c1ccccc1	TAAR1 antag 50
Cc1ccccc1OCC(O)Cn1c(=N)n(Cc2ccccc2)c2ccccc21 (stereo unspecified)	CHO parental Ca 39, GPR7 antagonist 35
CCCC(=O)OCCNc1cc(Sc2nc3ccccc3[nH]2)c2nonc2c1[N+](=O)[O-]	CHO parental Ca 38, OX1R antag-2 65, GPR7 antagonist 25
N#Cc1cc(Oc2cccc3cccnc23)c(-n2nnc3ccccc32)cc1C#N	OX1R antag-1 46
CC(C)(OC(=O)c1cccs1)c1cc2ccccc2c(=O)o1	none (no result: GPR7 antagonist)
C[C@H]1CN([C@@H](C)CO)S(=O)(=O)c2ccc(Br)cc2O[C@H]1CN(C)C(=O)c1ccccc1F	none (no result: CHO parental Ca, OX1R antag-1, OX1R antag-2, GPR7 antagonist)
O=C1N[C@@H](Cc2ccccc2)C(=O)N2[C@H]1CSCCS2(=O)=O	none (no result: CHO parental Ca, OX1R antag-1, OX1R antag-2, GPR7 antagonist)
COc1ccc(-c2c[n+](CC(=O)OC3CC(C)CCC3C(C)C)c3n2CCC3)cc1 (stereo unspecified)	GPR7 antagonist 42
C[C@H](CO)N1C[C@H](C)[C@H](CN(C)C(=O)Nc2cccc(F)c2)Oc2cc(C#CC3(O)CCCC3)ccc2S1(=O)=O	none (no result: CHO parental Ca, OX1R antag-1, OX1R antag-2, GPR7 antagonist)
CCN(CC)CCNC(=O)c1ccc(NCN2C(=O)NC(c3ccccc3)(c3ccccc3)C2=O)cc1	none (no result: CHO parental Ca, OX1R antag-1, OX1R antag-2, GPR7 antagonist)
Cc1ccc(S(=O)(=O)N(CC(=O)N2CCCC2)C2CCCCC2)cc1	none
COc1ccc(-c2cc(C(=O)Nc3ccc(C(N)=O)cc3)c3ccccc3n2)cc1OC	TAAR1 antag 54
CCc1ccc(/C=C2\SC(=S)N(CCCC(=O)N3CCCC3)C2=O)cc1	none (no result: CHO parental Ca, OX1R antag-1, OX1R antag-2, GPR7 antagonist)
CN(N=Cc1ccc2c(c1)OCO2)C(=O)c1ccccc1N	none (no result: CHO parental Ca, OX1R antag-1, OX1R antag-2, GPR7 antagonist)
Cc1cc(C)c2sc(N(CCCN(C)C)C(=O)c3ccc(S(=O)(=O)N(C)C4CCCCC4)cc3)nc2c1	TAAR1 agonist 40.6 (no result: GPR7 antagonist)
O=C(CCN1CCOCC1)NNC(=O)c1ccc([N+](=O)[O-])cc1[N+](=O)[O-]	OX1R antag-2 49 (no result: GPR7 antagonist)
Cc1ccc(NC(=O)CSc2nnc(-c3ccco3)n2N)cc1F	TAAR1 agonist 41
Cc1ccc(-c2nc3c(c(SCC(=O)N4CCOCC4)n2)Cc2c(CO)cnc(C)c2O3)cc1	OX1R antag-2 38
CCOc1ccccc1N(CC(=O)Nc1ccc(OC)cc1OC)S(=O)(=O)c1ccccc1	OX1R antag-2 50.3
O=C(NCC1CCCN1S(=O)(=O)c1cccs1)C(=O)Nc1ccccc1Cl (stereo unspecified)	OX1R antag-2 45 (no result: GPR7 antagonist)
N#Cc1c(NC(=O)CCn2cnc3ccccc3c2=O)oc(-c2ccccc2)c1-c1ccccc1	GPR7 antagonist 17.9
S=c1[nH]nc(Cc2c[nH]c3ccccc23)o1	none
Cc1cc2c(nc1C)CCCN2Cc1ccccn1	none (no result: CHO parental Ca, OX1R antag-1, OX1R antag-2, GPR7 antagonist)
NS(=O)(=O)c1ccc(CCNCC(=O)NCc2ccccc2Cl)cc1	none
Nc1cc2c(cc1[N+](=O)[O-])OCCO2	OX1R antag-2 49
CC1Cc2[nH]c(=S)[nH]c(=O)c2C(c2ccc(F)cc2)O1 (stereo unspecified)	none (no result: CHO parental Ca, OX1R antag-1, OX1R antag-2, GPR7 antagonist)
O=C(c1ccccc1)c1coc2c1C(=O)c1ccccc1C2=O	none
O=C(N[C@H](Cc1ccccc1)C(=O)NCC1CCCO1)[C@H]1O[C@@H](n2ccc(=O)[nH]c2=O)[C@H](O)[C@@H]1O (stereo partly specified)	none (no result: CHO parental Ca, OX1R antag-1, OX1R antag-2, GPR7 antagonist)
O=C(Nc1ccccc1)c1ccc(-c2ccccc2Cl)o1	none
CC(C)C(c1nnnn1Cc1ccc(F)cc1)N1CCN(C2CCCC2)CC1 (stereo unspecified)	none
Oc1ccc(Nc2nc3ccccc3nc2Nc2ccc(O)cc2)cc1	CHO parental Ca 35 (no result: TAAR1 agonist, TAAR1 antag)
CCn1cc(C(=O)NC2CCCc3c2cnn3-c2cccc(C)c2C)cn1 (stereo unspecified)	CHO parental Ca 54
Cc1nnsc1SCCNC(=O)Nc1ccc(Cl)cc1	CHO parental Ca 40, OX1R antag-1 36
Cc1ccc2nc3c(cc(C(=O)NC4CCCCC4)c(=N)n3C3CCCCC3)c(=O)n2c1	none
Cc1csc(Sc2ccc([N+](=O)[O-])cc2C(=O)OCC(=O)NC2CCCC(C)C2C)n1 (stereo unspecified)	none
COc1ccc(Cl)cc1C(=O)NNC(=S)NC(=O)c1cc(-c2ccc(Cl)cc2)nc2ccccc12	TAAR1 agonist 37
Clc1ccc(-n2ncc3c(NCC4CCCO4)ncnc32)cc1 (stereo unspecified)	TAAR1 antag 53
CCN(CC(=O)NCc1cccs1)C(=O)c1ccc([N+](=O)[O-])o1	OX1R antag-2 64 (no result: GPR7 antagonist)
O=C(Nc1ccc(F)cc1)C(c1ccncc1)N1CCN(c2cccc(C(F)(F)F)n2)CC1 (stereo unspecified)	none (no result: CHO parental Ca, OX1R antag-1, OX1R antag-2, GPR7 antagonist)
COc1cc2ccccc2cc1C(=O)Nc1ccc(Cc2ccncc2)cc1	CHO parental Ca 38.2, OX1R antag-1 44.7
COCCNC(=O)C1CCCN(C(=O)COc2ccc(Cl)cc2Cl)CC1 (stereo unspecified)	none (no result: CHO parental Ca, OX1R antag-1, OX1R antag-2, GPR7 antagonist)
CCOc1ccc(S(=O)(=O)Nc2nc3ccccc3nc2Cl)cc1	none
CCOc1ccccc1N(CC(=O)NCCc1ccc(OC)c(OC)c1)S(=O)(=O)c1ccccc1	OX1R antag-2 75.7
Cc1cccc(NS(=O)(=O)c2nnc(NC(=O)c3ccc(Cl)cc3)s2)c1	OX1R antag-2 59.1
O=C(Nc1ccc(F)cc1F)C1CCN(c2ncnc3c2sc2cccc(F)c23)CC1	OX1R antag-2 46
CCc1nc2ccc(C(=O)NCCOc3ccc(OC)cc3)cn2c1N(C)C(=O)Cc1ccccc1	none (no result: CHO parental Ca, OX1R antag-1, OX1R antag-2, GPR7 antagonist)
CSc1ccccc1NC(=O)CO/N=C(\C)c1cc2ccccc2o1	none
N#Cc1cnn2c(C(F)(F)F)cc(-c3ccccc3)nc12	CHO parental Ca 54
O=C(O)c1ccc(NC(=O)c2cn(-c3ccccc3)nc2-c2ccc(F)cc2)cc1	TAAR1 antag 59
CSCCC(NC(=O)c1ccc([N+](=O)[O-])cc1Cl)C(=O)OCC(=O)NC(=O)CN1CCCC1=O (stereo unspecified)	OX1R antag-2 56 (no result: GPR7 antagonist)
Cc1cc(C)n2nc(SCC(=O)Nc3ccc(F)cc3[N+](=O)[O-])nc2n1	OX1R antag-2 28.6 (no result: GPR7 antagonist)
CS(=O)(=O)c1ccc2nc(NC(=O)c3cccc(NS(=O)(=O)c4ccc(F)c(F)c4)c3)sc2c1	TAAR1 antag 51.9
CC(=O)Cn1cnc2c(cnn2-c2ccc(F)cc2)c1=O	none (no result: CHO parental Ca, OX1R antag-1, OX1R antag-2, GPR7 antagonist)
O=C(c1ccccc1)c1ccc2nc(-c3ccc(NC(=O)c4ccccc4Br)cc3)[nH]c2c1	TAAR1 antag 68
